Assay results from ChEMBL document CHEMBL5303300, “EUbOPEN Chemogenomics Library - Multiplex” (2023).
Several values for one entry are separate records, joined by “and”; a condition that tells them apart may be missing. Equal values may be shown once.

Legend:
[1] = test system: U2OS; test: Multiplex assay against U2OS; assay type: toxicity, cell-based; conditions: human, number of replicates 2
In short: (§1)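 Cells were classed with CellPathfinder machine-learning gating, first as Hoechst high-intensity objects or normal cells, then (normal cells) as healthy, pyknosed or fragmented nuclei, and finally (pyknosed cells) as mitotic or apoptotic. Staining of live cells at seeding used Hoechst33342, BioTracker Green Microtubule Cytoskeleton Dye, MitoTracker Red and Annexin V Alexa Fluor 680, with imaging on a CQ1 microscope at 37°C and 5% CO2 after compound addition. Tubulin, mitochondrial-mass and membrane-permeability phenotypes are per cents of healthy-nucleus cells.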

[2] = test system: HEK-293T; test: Multiplex assay against HEK293T; assay type: toxicity, cell-based; conditions: human, number of replicates 2; in short: as §1
[3] = 24 h, 10 µM, compound concentration 10 uM
[4] = 48 h, 1 µM, compound concentration 1 uM
[5] = 48 h, 10 µM, compound concentration 10 uM
[6] = 12 h, 1 µM, compound concentration 1 uM
[7] = 12 h, 10 µM, compound concentration 10 uM
[8] = 24 h, 1 µM, compound concentration 1 uM

NCC1CCC(CNc2nc(NCc3ccccc3OC(F)(F)F)ncc2[N+](=O)[O-])CC1 (stereo unspecified)
Population Apoptotic (%) [1, 3]: 100% and 80% | Population Fragmented Nuclei (%) [1, 3]: 28% and 21% | Population Healthy Nuclei (%) [1, 3]: 31% and 59% | Population Hoechst High Intensity Objects (%) [1, 3]: 0% | Population Membrane Permeable-Phenotype (%) [1, 3]: 63% and 43% | Population Mitochondria Different-Phenotype (%) [1, 3]: 36% and 55% | Population Mitotic Cells (%) [1, 3]: 0% and 19% | Population Normal (%) [1, 3]: 100% | Population Pyknosed Nuclei (%) [1, 3]: 40% and 19% | Population Tubulin-Different-Phenotype (%) [1, 3]: 90% and 81% | Population Apoptotic (%) [1, 4]: 76% and 78% | Population Fragmented Nuclei (%) [1, 4]: 6% and 1% | Population Healthy Nuclei (%) [1, 4]: 71% and 88% | Population Hoechst High Intensity Objects (%) [1, 4]: 0% | Population Membrane Permeable-Phenotype (%) [1, 4]: 7% and 2% | Population Mitochondria Different-Phenotype (%) [1, 4]: 3% and 10% | Population Mitotic Cells (%) [1, 4]: 23% and 21% | Population Normal (%) [1, 4]: 100% | Population Pyknosed Nuclei (%) [1, 4]: 21% and 9% | Population Tubulin-Different-Phenotype (%) [1, 4]: 19% and 34% | Population Apoptotic (%) [1, 5]: 100% and 91% | Population Fragmented Nuclei (%) [1, 5]: 24% and 21% | Population Healthy Nuclei (%) [1, 5]: 24% and 54% | Population Hoechst High Intensity Objects (%) [1, 5]: 0% | Population Membrane Permeable-Phenotype (%) [1, 5]: 100% and 72% | Population Mitochondria Different-Phenotype (%) [1, 5]: 75% and 46% | Population Mitotic Cells (%) [1, 5]: 0% and 8% | Population Normal (%) [1, 5]: 100% | Population Pyknosed Nuclei (%) [1, 5]: 51% and 23% | Population Tubulin-Different-Phenotype (%) [1, 5]: 100% and 86% | Population Apoptotic (%) [2, 6]: 50% and 53% | Population Fragmented Nuclei (%) [2, 6]: 3% and 4% | Population Healthy Nuclei (%) [2, 6]: 86% and 81% | Population Hoechst High Intensity Objects (%) [2, 6]: 9% and 10% | Population Membrane Permeable-Phenotype (%) [2, 6]: 5% and 1% | Population Mitochondria Different-Phenotype (%) [2, 6]: 23% and 25% | Population Mitotic Cells (%) [2, 6]: 50% and 46% | Population Normal (%) [2, 6]: 90% and 89% | Population Pyknosed Nuclei (%) [2, 6]: 9% and 14% | Population Tubulin-Different-Phenotype (%) [2, 6]: 86% and 81% | Total Cell Count [2, 6]: 881 and 733 | Population Apoptotic (%) [2, 7]: 73% and 77% | Population Fragmented Nuclei (%) [2, 7]: 6% and 2% | Population Healthy Nuclei (%) [2, 7]: 79% and 81% | Population Hoechst High Intensity Objects (%) [2, 7]: 8% and 9% | Population Membrane Permeable-Phenotype (%) [2, 7]: 1% | Population Mitochondria Different-Phenotype (%) [2, 7]: 82% | Population Mitotic Cells (%) [2, 7]: 26% and 22% | Population Normal (%) [2, 7]: 91% and 90% | Population Pyknosed Nuclei (%) [2, 7]: 13% and 16% | Population Tubulin-Different-Phenotype (%) [2, 7]: 93% and 91% | Total Cell Count [2, 7]: 345 and 365 | Population Apoptotic (%) [2, 8]: 40% and 60% | Population Fragmented Nuclei (%) [2, 8]: 6% and 5% | Population Healthy Nuclei (%) [2, 8]: 85% | Population Hoechst High Intensity Objects (%) [2, 8]: 8% and 9% | Population Membrane Permeable-Phenotype (%) [2, 8]: 4% and 2% | Population Mitochondria Different-Phenotype (%) [2, 8]: 9% and 10% | Population Mitotic Cells (%) [2, 8]: 59% and 40% | Population Normal (%) [2, 8]: 91% and 90% | Population Pyknosed Nuclei (%) [2, 8]: 7% and 9% | Population Tubulin-Different-Phenotype (%) [2, 8]: 70% and 65% | Total Cell Count [2, 8]: 1307 and 1039 | Population Apoptotic (%) [2, 3]: 67% and 68% | Population Fragmented Nuclei (%) [2, 3]: 4% and 2% | Population Healthy Nuclei (%) [2, 3]: 79% and 81% | Population Hoechst High Intensity Objects (%) [2, 3]: 9% and 7% | Population Membrane Permeable-Phenotype (%) [2, 3]: 0% and 2% | Population Mitochondria Different-Phenotype (%) [2, 3]: 81% and 78% | Population Mitotic Cells (%) [2, 3]: 32% and 31% | Population Normal (%) [2, 3]: 90% and 92% | Population Pyknosed Nuclei (%) [2, 3]: 15% | Population Tubulin-Different-Phenotype (%) [2, 3]: 94% and 95% | Total Cell Count [2, 3]: 375 and 418 | Population Apoptotic (%) [2, 4]: 12% and 31% | Population Fragmented Nuclei (%) [2, 4]: 17% and 10% | Population Healthy Nuclei (%) [2, 4]: 80% and 86% | Population Hoechst High Intensity Objects (%) [2, 4]: 11% and 12% | Population Membrane Permeable-Phenotype (%) [2, 4]: 5% and 3% | Population Mitochondria Different-Phenotype (%) [2, 4]: 0% and 1% | Population Mitotic Cells (%) [2, 4]: 87% and 68% | Population Normal (%) [2, 4]: 88% and 87% | Population Pyknosed Nuclei (%) [2, 4]: 2% and 3% | Population Tubulin-Different-Phenotype (%) [2, 4]: 42% and 39% | Total Cell Count [2, 4]: 2914 and 2116 | Population Apoptotic (%) [2, 5]: 67% and 62% | Population Fragmented Nuclei (%) [2, 5]: 6% and 5% | Population Healthy Nuclei (%) [2, 5]: 80% | Population Hoechst High Intensity Objects (%) [2, 5]: 7% and 9% | Population Membrane Permeable-Phenotype (%) [2, 5]: 4% and 3% | Population Mitochondria Different-Phenotype (%) [2, 5]: 70% and 57% | Population Mitotic Cells (%) [2, 5]: 32% and 37% | Population Normal (%) [2, 5]: 92% and 90% | Population Pyknosed Nuclei (%) [2, 5]: 13% | Population Tubulin-Different-Phenotype (%) [2, 5]: 93% and 94% | Total Cell Count [2, 5]: 433 and 530
